Type in all cases: functional
One assay deals with Klebsiella pneumoniae. Description: Minimum inhibition concentration in vitro determined against Klebsiella pneumoniae 8045. In short, it runs like this: (§1)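 Agar dilution on brain-heart infusion (BHI) agar with twofold dilutions from a 2000 µg/mL stock, giving final test concentrations of 200-0.005 µg/mL. Organisms were grown overnight in BHI broth at 36 °C, and about 10⁴ organisms were inoculated per plate. Plates were incubated 18 h at 36 °C. MIC was the lowest concentration with no visible growth.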

The next assay concerns Klebsiella aerogenes. Description: Minimum inhibition concentration in vitro determined against Enterobacteri aerogenes ATCC 13048. In a few lines:
as §1

In assay [1] the test system is Staphylococcus aureus. Description: Minimum inhibition concentration in vitro determined against Staphylococcus aureus CMX 686B. In short, it runs like this: as §1
Assay [2] relates to Staphylococcus epidermidis. Description: Minimum inhibition concentration in vitro determined against Staphylococcus epidermidis 3519. In a few lines:
as §1

Assay [3] relates to Staphylococcus aureus. Put plainly: Minimum inhibition concentration in vitro determined against Staphylococcus aureus ATCC 6538P. In a few lines: as §1
The next assay has as its system Enterococcus faecium. Description: Minimum inhibition concentration in vitro determined against Streptococcus faecium ATCC 8043. In a few lines: as §1
A further assay has as its system Escherichia coli. Put plainly: Minimum inhibition concentration in vitro determined against Escherichia coli juhl. The following applies: Escherichia coli; read-out: MIC. In short, it runs like this:
as §1

In the next assay the test system is Streptococcus pyogenes. Put plainly: Minimum inhibition concentration in vitro determined against Streptococcus pyogenes 930. In a few lines:
as §1

The next assay relates to Acinetobacter. Put plainly: Minimum inhibition concentration in vitro determined against Acinetobacter sp CMX669. In a few lines: as §1
The test system of assay [4] is Pseudomonas aeruginosa. Description: Minimum inhibition concentration in vitro determined against Pseudomona aeruginosa 5007. In a few lines:
as §1

In assay [5] the test system is Pseudomonas aeruginosa. Put plainly: Minimum inhibition concentration in vitro determined against Pseudomona aeruginosa K799/WT. In short, it runs like this: as §1

Converted amounts (≈) assume the structure as drawn.

By MIC is commonly meant the least concentration at which growth counts as inhibited.

With `CN1CCN(c2cc3c(cc2F)c(=O)c(C(=O)O)cn3-c2ccc(O)cc2)CC1`, the minimum inhibitory concentration (MIC) in the assay with Klebsiella pneumoniae came out at 0.05 µg/mL (≈ 0.126 µM); with Klebsiella aerogenes, 0.2 µg/mL (≈ 0.503 µM); against Staphylococcus aureus [1] it was 0.1 µg/mL (≈ 0.252 µM); in assay [2] it was 0.2 µg/mL (≈ 0.503 µM); in the assay with Staphylococcus aureus [3] it was 0.05 µg/mL (≈ 0.126 µM); against Enterococcus faecium it was 0.39 µg/mL (≈ 0.981 µM). The MIC in the assay on Escherichia coli is 0.1 µg/mL (≈ 0.252 µM); in the assay with Streptococcus pyogenes it was 0.2 µg/mL (≈ 0.503 µM); against Acinetobacter, 0.39 µg/mL (≈ 0.981 µM); with Pseudomonas aeruginosa [4] it was 0.39 µg/mL (≈ 0.981 µM); in the assay on Pseudomonas aeruginosa [5], 0.39 µg/mL (≈ 0.981 µM).

As to `CCCCN1CCN(c2cc3c(cc2F)c(=O)c(C(=O)O)cn3-c2ccc(F)cc2)CC1`, the minimal inhibitory concentration (MIC) in the assay with Klebsiella pneumoniae amounted to 0.39 µg/mL (≈ 0.883 µM); against Klebsiella aerogenes, 1.56 µg/mL (≈ 3.53 µM); against Staphylococcus aureus [1], 0.78 µg/mL (≈ 1.77 µM); in assay [2], 1.56 µg/mL (≈ 3.53 µM); in the assay on Staphylococcus aureus [3], 0.78 µg/mL (≈ 1.77 µM); in the assay with Enterococcus faecium, 12.5 µg/mL (≈ 28.3 µM). For the same compound, the MIC with Escherichia coli worked out at 1.56 µg/mL (≈ 3.53 µM); against Streptococcus pyogenes, 6.2 µg/mL (≈ 14 µM); in the assay with Acinetobacter it was 3.1 µg/mL (≈ 7.02 µM); with Pseudomonas aeruginosa [4], 12.5 µg/mL (≈ 28.3 µM); against Pseudomonas aeruginosa [5] it was 12.5 µg/mL (≈ 28.3 µM).

For `O=C(O)c1cn(-c2ccc(F)cc2)c2cc(N3CCCCC3)c(F)cc2c1=O`, the minimum inhibitory concentration (MIC) with Klebsiella pneumoniae is 1.56 µg/mL (≈ 4.06 µM); with Klebsiella aerogenes it was 3.1 µg/mL (≈ 8.06 µM); in the assay on Staphylococcus aureus [1], 0.2 µg/mL (≈ 0.52 µM); in assay [2] it was 0.39 µg/mL (≈ 1.01 µM); against Staphylococcus aureus [3], 0.2 µg/mL (≈ 0.52 µM); against Enterococcus faecium, 3.1 µg/mL (≈ 8.06 µM). The minimal inhibitory concentration (MIC) in the assay on Escherichia coli was found to be 1.56 µg/mL (≈ 4.06 µM); against Streptococcus pyogenes, 1.56 µg/mL (≈ 4.06 µM); against Acinetobacter, 1.56 µg/mL (≈ 4.06 µM); in the assay on Pseudomonas aeruginosa [4] it was 6.2 µg/mL (≈ 16.1 µM); with Pseudomonas aeruginosa [5], 6.2 µg/mL (≈ 16.1 µM).

`CN1CCN(c2cc3c(cc2F)c(=O)c(C(=O)O)cn3-c2ccccc2F)CC1`: the minimum inhibitory concentration (MIC) against Klebsiella pneumoniae was determined as 0.39 µg/mL (≈ 0.976 µM); against Klebsiella aerogenes, 0.78 µg/mL (≈ 1.95 µM); with Staphylococcus aureus [1], 1.56 µg/mL (≈ 3.91 µM); in assay [2], 1.56 µg/mL (≈ 3.91 µM); in the assay with Staphylococcus aureus [3] it was 1.56 µg/mL (≈ 3.91 µM); in the assay with Enterococcus faecium it was 12.5 µg/mL (≈ 31.3 µM). For the same compound, the minimum inhibitory concentration (MIC) stood at 0.78 µg/mL (≈ 1.95 µM) in the assay on Escherichia coli; 12.5 µg/mL (≈ 31.3 µM) against Streptococcus pyogenes; 0.78 µg/mL (≈ 1.95 µM) against Acinetobacter; 6.2 µg/mL (≈ 15.5 µM) in the assay on Pseudomonas aeruginosa [4]; 6.2 µg/mL (≈ 15.5 µM) against Pseudomonas aeruginosa [5].

With `CN1CCN(c2cc3c(cc2F)c(=O)c(C(=O)O)cn3-c2ccc(Cl)cc2)CC1`, the MIC against Klebsiella pneumoniae was determined as 0.78 µg/mL (≈ 1.88 µM); against Klebsiella aerogenes, 1.56 µg/mL (≈ 3.75 µM); in the assay on Staphylococcus aureus [1] it was 1.56 µg/mL (≈ 3.75 µM); in assay [2], 1.56 µg/mL (≈ 3.75 µM); against Staphylococcus aureus [3] it was 1.56 µg/mL (≈ 3.75 µM); against Enterococcus faecium it was 100 µg/mL (≈ 240 µM). Also, the MIC came out at 1.56 µg/mL (≈ 3.75 µM) in the assay with Escherichia coli; 12.5 µg/mL (≈ 30.1 µM) against Streptococcus pyogenes; 1.56 µg/mL (≈ 3.75 µM) against Acinetobacter; 12.5 µg/mL (≈ 30.1 µM) against Pseudomonas aeruginosa [4]; 6.2 µg/mL (≈ 14.9 µM) against Pseudomonas aeruginosa [5].

`CN(C)C1CCN(c2cc3c(cc2F)c(=O)c(C(=O)O)cn3-c2ccc(F)cc2)C1` (centres undefined): the MIC in the assay on Klebsiella pneumoniae was 0.2 µg/mL (≈ 0.484 µM); with Klebsiella aerogenes, 0.78 µg/mL (≈ 1.89 µM); with Staphylococcus aureus [1] it was 0.39 µg/mL (≈ 0.943 µM); in [2], 0.39 µg/mL (≈ 0.943 µM); with Staphylococcus aureus [3] it was 0.39 µg/mL (≈ 0.943 µM); with Enterococcus faecium, 25 µg/mL (≈ 60.5 µM). Also, the minimum inhibitory concentration (MIC) came to 0.39 µg/mL (≈ 0.943 µM) with Escherichia coli; 3.1 µg/mL (≈ 7.5 µM) in the assay with Streptococcus pyogenes; 0.78 µg/mL (≈ 1.89 µM) in the assay on Acinetobacter; 25 µg/mL (≈ 60.5 µM) against Pseudomonas aeruginosa [4]; 12.5 µg/mL (≈ 30.2 µM) in the assay with Pseudomonas aeruginosa [5].

In the case of `Cc1ccccc1-n1cc(C(=O)O)c(=O)c2cc(F)c(N3CCN(C)CC3)cc21`, the MIC with Klebsiella pneumoniae was determined as 1.56 µg/mL (≈ 3.95 µM); in the assay with Klebsiella aerogenes, 3.1 µg/mL (≈ 7.84 µM); against Staphylococcus aureus [1], 3.1 µg/mL (≈ 7.84 µM); in assay [2], 3.1 µg/mL (≈ 7.84 µM); in the assay on Staphylococcus aureus [3], 3.1 µg/mL (≈ 7.84 µM); against Enterococcus faecium, 50 µg/mL (≈ 126 µM). Also, the MIC amounted to 1.56 µg/mL (≈ 3.95 µM) with Escherichia coli; 50 µg/mL (≈ 126 µM) against Streptococcus pyogenes; 1.56 µg/mL (≈ 3.95 µM) against Acinetobacter; 25 µg/mL (≈ 63.2 µM) against Pseudomonas aeruginosa [4]; 12.5 µg/mL (≈ 31.6 µM) in the assay on Pseudomonas aeruginosa [5].

Consider `O=C(O)c1cn(-c2ccc(F)cc2)c2cc(N3CCCC3)c(F)cc2c1=O`, for which the MIC against Klebsiella pneumoniae was determined as 0.39 µg/mL (≈ 1.05 µM); against Klebsiella aerogenes, 0.78 µg/mL (≈ 2.11 µM); in the assay with Staphylococcus aureus [1], 0.1 µg/mL (≈ 0.27 µM); in [2] it was 0.2 µg/mL (≈ 0.54 µM); with Staphylococcus aureus [3], 0.1 µg/mL (≈ 0.27 µM); against Enterococcus faecium, 0.78 µg/mL (≈ 2.11 µM). Besides, the MIC was found to be 0.78 µg/mL (≈ 2.11 µM) with Escherichia coli; 0.78 µg/mL (≈ 2.11 µM) against Streptococcus pyogenes; 0.78 µg/mL (≈ 2.11 µM) against Acinetobacter; 1.56 µg/mL (≈ 4.21 µM) in the assay with Pseudomonas aeruginosa [4]; 1.56 µg/mL (≈ 4.21 µM) against Pseudomonas aeruginosa [5].

Consider `O=C(O)c1cn(-c2ccccc2)c2cc(N3CCNCC3)c(F)cc2c1=O`, for which the MIC against Klebsiella aerogenes came to 0.39 µg/mL (≈ 1.06 µM); against Staphylococcus aureus [1], 0.39 µg/mL (≈ 1.06 µM); in assay [2], 1.56 µg/mL (≈ 4.25 µM); against Staphylococcus aureus [3], 0.39 µg/mL (≈ 1.06 µM); against Enterococcus faecium, 12.5 µg/mL (≈ 34 µM); with Escherichia coli it was 0.2 µg/mL (≈ 0.544 µM). For the same compound, the MIC against Streptococcus pyogenes was 1.56 µg/mL (≈ 4.25 µM); in the assay on Acinetobacter, 0.78 µg/mL (≈ 2.12 µM); with Pseudomonas aeruginosa [4], 0.78 µg/mL (≈ 2.12 µM); in the assay on Pseudomonas aeruginosa [5] it was 1.56 µg/mL (≈ 4.25 µM).

Turning to `Cc1ccc(-n2cc(C(=O)O)c(=O)c3cc(F)c(N4CCN(C)CC4)cc32)cc1`, the MIC is 0.78 µg/mL (≈ 1.97 µM) against Klebsiella pneumoniae; 3.1 µg/mL (≈ 7.84 µM) with Klebsiella aerogenes; 1.56 µg/mL (≈ 3.95 µM) against Staphylococcus aureus [1]; 3.1 µg/mL (≈ 7.84 µM) in assay [2]; 1.56 µg/mL (≈ 3.95 µM) with Staphylococcus aureus [3]; 50 µg/mL (≈ 126 µM) in the assay on Enterococcus faecium. In addition, the minimal inhibitory concentration (MIC) was 1.56 µg/mL (≈ 3.95 µM) in the assay with Escherichia coli; 12.5 µg/mL (≈ 31.6 µM) against Streptococcus pyogenes; 1.56 µg/mL (≈ 3.95 µM) in the assay with Acinetobacter; 12.5 µg/mL (≈ 31.6 µM) against Pseudomonas aeruginosa [4]; 12.5 µg/mL (≈ 31.6 µM) in the assay on Pseudomonas aeruginosa [5].
